Source: PubChem BioAssay
Only some compounds are listed: those with a hit (about 2.9% of all), similar ones and a draw of the others.
M1 PAM parental = M1 PAM counterscreen hit in parental CHO-K1 cells; ATP EC20, Fluo-8 calcium fluorescence; 0% at ATP EC20, 100% at ATP max; activation, % at 3 µM; actives 0.02% (n = 360,000); AID 602247;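 active = activation above the run cutoff, the mean activation of all test compounds plus 3 SD, cut at about 40% in these data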;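 note: peak over basal fluorescence ratio in a 140 s read after ATP addition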
OX1R antag-1 = blocks the human orexin 1 receptor; O43613; OX1R-expressing cells, FRET antagonist read-out; inhibition, % at 6.6 µM; actives 1.8% (n = 330,000); AID 485270; in the data active = inhibition mostly above about 38%, no sharp cut-off; inactive = mostly below about 40%
Target sequence (O43613 whole entry, looked up): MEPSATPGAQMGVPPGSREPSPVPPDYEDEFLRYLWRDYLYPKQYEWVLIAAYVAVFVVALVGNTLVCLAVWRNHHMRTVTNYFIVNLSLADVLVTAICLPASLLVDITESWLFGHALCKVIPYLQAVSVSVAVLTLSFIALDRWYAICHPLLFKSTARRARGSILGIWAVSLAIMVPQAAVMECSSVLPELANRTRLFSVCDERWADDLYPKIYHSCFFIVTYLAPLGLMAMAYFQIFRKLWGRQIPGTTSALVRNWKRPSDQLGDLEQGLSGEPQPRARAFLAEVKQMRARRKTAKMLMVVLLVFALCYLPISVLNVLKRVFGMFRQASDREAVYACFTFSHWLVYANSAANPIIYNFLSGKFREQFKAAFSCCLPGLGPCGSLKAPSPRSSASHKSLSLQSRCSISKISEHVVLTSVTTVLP
CHO-K1 Ca antag = M1 antagonist counterscreen hit in parental CHO-K1 cells. ATP-induced calcium, Fluo-8 fluorescence. inhibition, % at 3 µM. actives 0.6% (n = 360,000). AID 602250;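 active = inhibition above a per-plate cutoff, the plate's mean sample inhibition plus 3 SD, cut at about 24% in these data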
OX1R antag-2 = human HCRTR1 antagonism; O43613; CHO/OX1R cells, Fluo-8 calcium fluorescence, orexin A; inhibition, % at 5 µM; actives 0.43% (n = 330,000); AID 434989;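 active = inhibition above its plate's threshold, mean inhibition of all tested compounds on the plate plus 3 SD, cut at about 37% in these data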
CHO-K1 Ca ag = counter-screen for M1 agonists: effect in parental CHO-K1 cells | Fluo-8 calcium fluorescence; scaled to maximal ATP response, vehicle zero | activation, % at 3 µM | actives 0.48% (n = 360,000); in the data active = activation above about 15%;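 note: untransfected CHO-K1 host cells lacking M1 receptor as counterscreen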
CHO parental Ca = signal in parental CHO cells, OX1R antagonist counter-screen | parental CHO-K1, ATP-induced calcium, Fluo-8 fluorescence | inhibition, % at 5.6 µM | actives 0.63% (n = 330,000) | AID 463079;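 active = inhibition above that plate's mean sample inhibition plus 3 SD, cut at about 26% in these data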
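material = parental CHO cells | also added = ATP as calcium-mobilizing challenge | dosing = single point at 5.6 µM | detection = intracellular calcium via Fluo-8 no-wash fluorescent dye | read-out = % inhibition | benchmarks = low control ATP plus DMSO, high control DMSO only | repeats = one well per compound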
A number is an active result; . = inactive; / = not tested or not shown.

SMILES	M1 PAM parental	OX1R antag-1	CHO-K1 Ca antag	OX1R antag-2	CHO-K1 Ca ag	CHO parental Ca
CN(C)c1ccc(C(=O)C=Cc2ccc([N+](=O)[O-])cc2)cc1	.	/	.	/	.	/
Oc1ccc2ccccc2c1/C=N/Nc1ccccc1	.	.	.	.	.	.
CCCCN(Cc1ccco1)C(=O)C1CCCN(c2ncnc3c2nc2n3CCCCC2)C1 (centres undefined)	.	39.7	.	.	.	.
CCOC(=O)C1C(C(=O)OC)=C(C(=O)OC)c2ccccc2N1S(=O)(=O)C(F)(F)F (centres undefined)	.	.	.	.	.	.
Cc1c(C)n(C)c2ccc(C(=O)NCCCN3CCCC3)cc12	.	.	.	.	.	.
CCCCCCCCCCCCCCC(O)C[N+](C)(CCO)CCO (centres undefined)	.	/	.	/	.	/
Cc1cc(C(=O)N/N=C/c2c3ccccc3cc3ccccc23)n[nH]1	.	.	.	.	.	.
Cc1cccc(NS(=O)(=O)c2nnc(NC(=O)c3ccc(C)c(C)c3)s2)c1	.	51.5	.	.	.	.
CCOC(=O)C1=C(NC(=S)NC(=O)c2ccccc2)c2ccccc2CC1(C)CC (centres undefined)	.	.	.	.	20	.
COc1ccc(C(=O)CSc2nnc(CN3CCCCC3)n2-c2ccc(F)cc2)cc1	.	.	.	.	20	.
CNS(=O)(=O)c1cccc(C(=O)OCc2cc(=O)oc3c(C)c(O)ccc23)c1	.	.	.	.	15	.
CN1CCc2c(sc(NC(=O)c3ccco3)c2C(N)=O)C1	.	.	.	.	.	.
COc1ccccc1OC(=O)Nc1ccc(Cl)cc1	.	.	.	.	.	31
Cc1ccc(C)c(S(=O)(=O)N2CCCOC2CNC(=O)C(=O)NCCc2ccccc2)c1 (centres undefined)	.	54	.	.	.	.
O=S(=O)(c1ccc2ccccc2c1)N1CCN(C(=S)Nc2ccccc2F)CC1	.	.	.	.	.	.
CCOc1ccc(N2CC(O)=C(c3nc4ccccc4c(=O)[nH]3)C2=N)cc1	.	.	.	.	.	.
Cc1ccccc1C(=O)N1CC(=O)Nc2ccc(F)cc2C1c1ccccc1 (centres undefined)	.	.	.	.	23	.
CC1=CC(C)(C)NC(=S)N1c1cccc2cc(S(=O)(=O)O)ccc12	.	.	.	.	.	.
COc1ccc(NC(=O)C(c2cc3c(cc2[N+](=O)[O-])OCO3)N(C)Cc2ccccc2)cc1 (centres undefined)	.	.	.	.	22	.
COc1ccc(C2Nc3ccccc3C(=O)N2C2CCCCC2)cc1 (centres undefined)	.	.	.	.	.	.
O=C(Nc1nccs1)c1cccc(N2C(=O)c3cccc4c([N+](=O)[O-])ccc(c34)C2=O)c1	.	.	.	.	.	.
CCN(CC(=O)NCc1cccs1)C(=O)/C=C/c1cc(OC)ccc1OC	.	.	24	.	.	.
Cc1cc(/C=C2\C(=N)N3N=C(C(C)C)SC3=NC2=O)c(C)n1Cc1ccccc1	.	.	.	102.5	.	65.0
COc1ccc(CCNC(=O)c2ccc([N+](=O)[O-])cc2Cl)cc1OC	.	71.3	.	.	.	.
O=C(Nc1ccc(OC(F)F)cc1)Nc1cccc(C(F)(F)F)c1	.	45	27	50	.	60
SMILES	M1 PAM parental	OX1R antag-1	CHO-K1 Ca antag	OX1R antag-2	CHO-K1 Ca ag	CHO parental Ca
O=C(Cc1ccc(Cl)cc1)Nc1ccncc1	.	.	.	.	.	.
O=C(NC1CC1)C1CCN(S(=O)(=O)c2ccc(Cl)c([N+](=O)[O-])c2)CC1	.	.	.	.	.	.
O=C(O)c1ccccc1NC(c1ccccc1)c1ccc(Cl)cc1 (centres undefined)	.	.	.	.	.	.
Cc1cc(C(=O)CC#N)c(C)n1-c1ccc(OC(F)F)cc1	.	.	.	.	.	.
COCOCCn1cc(CN2CCS(=O)(=O)N(Cc3ccc(-c4cccc(CO)c4)cc3)C(C)C2=O)nn1 (centres undefined)	.	/	.	/	.	/
COc1ccc2c3c(cccc13)N(C)N=C2C	.	66.3	.	.	.	.
Cc1ccc(C(=O)Sc2cccccc2=O)cc1	.	.	35	53	.	54
Cc1ccc(S(=O)(=O)N2CCCC(C(=O)NCc3ccc4c(c3)OCO4)C2)cc1 (centres undefined)	.	.	.	.	.	.
CN1C(=S)N(c2cccnc2)C(=O)/C1=C\c1ccc(C(C)(C)C)cc1	.	.	.	.	.	.
CN1CCN(C2=CC3=CC(=C(C#N)C#N)CCC3CC2)CC1 (centres undefined)	.	/	85	/	522	/
CC(OC(=O)c1cc2sccc2n1C)C(=O)NCc1ccc(F)cc1 (centres undefined)	.	.	.	.	.	37
O=C(OCc1nnc(-c2ccccc2)o1)c1ccc([N+](=O)[O-])s1	.	47	.	.	.	.
CCCCNc1c(-c2ccc(OC)c(SC(C)CC)c2)nc2ccc(C)cn12 (centres undefined)	.	60	.	87	.	94
Cc1cc(NC(=O)Nc2ccccc2[N+](=O)[O-])n(C)n1	.	.	.	.	.	.
Cc1nn(-c2ccccc2)c2sc(C(=O)NNC(=O)COc3ccccc3)cc12	.	48.6	.	.	.	.
Cc1cc(C(=O)O)cc(S(=O)(=O)Nc2ccccc2C(=O)NC2CC2)c1C	.	/	.	/	.	/
COc1ccc(Nc2ccc(N3C(=O)CCCC3=O)cc2[N+](=O)[O-])cc1OC	.	.	.	.	.	.
COc1cccc(CNC(=O)CN2C(=O)CSc3ccc(S(=O)(=O)N4CCCCC4)cc32)c1	.	.	.	.	.	.
CC1=CC(=O)C(C(C)C)=C/C1=N/OS(=O)(=O)c1ccccc1	.	64	50	75	20	71
CCc1c(C)sc(NC(=S)Nc2cccnc2)c1C(=O)OC	.	.	.	.	.	.
COc1ccc(CCNC(=O)Cn2nnc(C(=O)Nc3cc(C)ccc3C)c2N)cc1OC	.	.	.	.	.	.
COc1cccc(CNC(=O)CSc2nc3ccc(C)cc3[nH]2)c1	.	42	.	.	.	.
O=C(N/N=C/c1ccccn1)c1cccc([N+](=O)[O-])c1	.	.	.	.	.	.
CC(C)c1ccc(NC(=O)C[n+]2ccn(C3=C([O-])c4ccccc4C3=O)c2)cc1	.	.	.	.	17.9	.
Fc1ccccc1NC(=S)Nc1ccc(CN2CCOCC2)cc1	.	.	.	.	.	.
SMILES	M1 PAM parental	OX1R antag-1	CHO-K1 Ca antag	OX1R antag-2	CHO-K1 Ca ag	CHO parental Ca
COc1cccc(C(=O)c2c(C)c(CCC#N)n3ccccc23)c1	.	.	.	.	25.1	.
CCc1ccc(OCC(=O)Nc2ccncc2)cc1	.	.	.	.	17	.
C/C(=N\N=C1\NC(=O)C(CC(=O)Nc2ccccc2F)S1)C1CCCCC1 (centres undefined)	.	.	.	.	.	.
Cc1ccc(C(=O)O)cc1NC(=O)C1CCCN1S(=O)(=O)c1cccc2nsnc12 (centres undefined)	.	51.5	.	.	.	.
COc1ccc(CC(=O)OC(C)C(=O)Nc2c(C)n(C)n(-c3ccccc3)c2=O)cc1OC (centres undefined)	.	.	.	.	.	.
CCOC(=O)C1CCN(C(=O)c2ccc(N3CCCC3=O)cc2)CC1	.	.	.	.	.	.
